Screening data (PubChem)
In the library only some 2.5% were active in any assay of this set; here they are far more common.
NR1D1 modulator = modulators of human Rev-erb alpha DNA binding | 0.79% of 370,000 active | P20393 | AID 1259318 | Rev-erbα–FITC-DNA binding, fluorescence polarization, 90 min | activity, % at 10 µM;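 active means activity above about 14%, limit read from the data; passing the limit was not always enough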
NTR1 ag = NTR1 (human) agonism. NTR1-U2OS beta-arrestin-GFP spot imaging, agonist mode. AID 493036. P30989. activation, % at 20 µM. 0.17% of 330,000 active;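 active means activation at or above 40% of the spot to cytoplasm intensity ratio, with at least 20 cells analyzed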
PG9 binder = small molecules binding HIV-1 gp120 antibody PG9 | TR-FRET gp120-PG9 antibody binding | inhibition, % at 6.7 µM | 0.43% of 360,000 active | AID 624416; in the data active means inhibition above about 8.5%
MC4R ag barr = activates human MC4R beta-arrestin recruitment | U2OS MC4R beta-arrestin complementation, luminescence; percent of melanotan II response, DMSO zero | activation, % at 8.9 µM | 0.98% of 360,000 active;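 active means activation above a per-plate cutoff, the mean activation of sample wells on that plate plus 3 SD, cut at about 8% in these data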
MC4R antagonist = blocks human MC4R cAMP signaling; 0.48% of 360,000 active; AID 540295; inhibition, % at 6.5 µM; P32245; MC4R-expressing cells, MTII-stimulated cAMP, LANCE TR-FRET;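 active means inhibition above its plate's cutoff, the mean of tested wells on that plate plus 3 SD, cut at about 29% in these data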
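Assay system: U2OS-MC4R stable cell line; Also added: Melanotan II; Technique: Eu-cAMP/anti-cAMP TR-FRET, emission 671 nm; Times: 30-min compound, 1-h challenge, 1-h detection, room temperature.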
MC4R barr ag = human MC4R beta-arrestin agonism confirmation; activation, % at 8.9 µM; AID 602192; U2OS MC4R beta-arrestin recruitment, luminescence; scaled DMSO 0%, Melanotan II 100%; shares compounds with MC4R ag barr; 31% of 2,400 active;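 active means mean activation across replicates above the hit cutoff set in the earlier primary screen, cut at about 8% in these data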
MOR DOR agonist = OPRM1-OPRD1 heterodimer agonism counter-screen; shares compounds with MC4R ag barr; U2OS PathHunter beta-arrestin, beta-gal luminescence; percent of deltorphin B response, DMSO zero; activation, % at 9.2 µM; 5.8% of 2,400 active; AID 602194;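 active means mean activation across replicates exceeds the hit threshold derived in the earlier primary screen, cut at about 18% in these data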
Target sequence (P35372 whole entry, looked up): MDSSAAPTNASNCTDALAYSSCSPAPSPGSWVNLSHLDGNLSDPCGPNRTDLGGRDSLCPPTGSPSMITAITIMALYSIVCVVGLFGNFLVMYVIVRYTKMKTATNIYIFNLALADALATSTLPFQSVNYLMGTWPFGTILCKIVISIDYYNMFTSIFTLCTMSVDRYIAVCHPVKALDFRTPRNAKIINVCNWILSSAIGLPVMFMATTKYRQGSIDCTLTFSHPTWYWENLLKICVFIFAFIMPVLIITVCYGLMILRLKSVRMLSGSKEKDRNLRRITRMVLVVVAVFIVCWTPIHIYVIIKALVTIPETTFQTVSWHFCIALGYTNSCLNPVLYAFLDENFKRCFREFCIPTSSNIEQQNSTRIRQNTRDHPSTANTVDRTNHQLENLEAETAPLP
Target sequence (P41143 whole entry, looked up): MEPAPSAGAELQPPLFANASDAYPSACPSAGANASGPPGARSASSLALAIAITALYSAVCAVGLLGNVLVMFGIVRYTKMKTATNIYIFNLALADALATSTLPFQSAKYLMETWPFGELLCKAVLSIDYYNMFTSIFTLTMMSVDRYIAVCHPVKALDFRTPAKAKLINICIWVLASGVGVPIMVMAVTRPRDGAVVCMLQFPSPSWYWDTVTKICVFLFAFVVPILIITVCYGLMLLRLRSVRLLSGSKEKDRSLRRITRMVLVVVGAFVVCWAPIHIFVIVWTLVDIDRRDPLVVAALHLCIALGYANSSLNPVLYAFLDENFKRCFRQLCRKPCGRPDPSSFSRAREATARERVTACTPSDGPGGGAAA
A number is an active result; - = inactive; . = no result given; ! = not active in a repeat.

SMILES	NR1D1 modulator	NTR1 ag	PG9 binder	MC4R ag barr	MC4R antagonist	MC4R barr ag	MOR DOR agonist
CCN(CC)C(=O)CSc1nc(-c2ccccc2)ccc1C#N	-	-	-	-	-	.	.
Cc1ccc(C(=O)NCCc2cc3ccc(C)c(C)c3[nH]c2=O)cc1[N+](=O)[O-]	-	-	-	9.6	-	-	-
CC(=O)Nc1sc2c(c1-c1nc3ccccc3s1)CCCNC2	-	.	.	.	.	.	.
CCN1CCN(Cc2ccc(NC(=O)c3cc(NC(=O)C(=O)c4c[nH]c5ccccc45)cc(OC)c3)cc2C(F)(F)F)CC1	-	-	-	23.7	-	22.1	-
CCOC(=O)Nc1nc(-c2ccc(F)cc2F)cs1	-	-	-	-	-	.	.
Cn1cccc1C(=O)NC(=O)COC(=O)c1ccc(S(C)(=O)=O)c([N+](=O)[O-])c1	.	-	.	-	-	.	.
O=C(CCS(=O)(=O)c1ccccc1)Nc1ccc(F)cc1Cl	-	.	.	.	.	.	.
COc1ccc(C(CNC(=O)c2ccc(OCc3ccccc3)cc2)N2CCOCC2)cc1 (stereo unspecified)	-	-	-	-	-	.	.
Nc1ccc(-n2c(N)c(C(=O)NCc3ccc4c(c3)OCO4)c3nc4ccccc4nc32)cc1	-	-	-	13	-	-	-
O=C(COC(=O)c1cccc(S(=O)(=O)N2CCCCCC2)c1)NCc1ccc(Cl)cc1	-	-	-	9.8	-	-	-
S=c1[nH]nc(-c2ccccc2)n1/N=C/c1ccc(-c2ccccc2Cl)o1	-	-	-	12	-	-	-
CCCCCCCC/C=C\CCCCCCCC(=O)NCCc1ccc(O)c(O)c1	-	-	-	9.8	-	-	-
CC1=NN(c2nc(N)nc(/C(C#N)=C/c3ccc([N+](=O)[O-])o3)n2)C(C)(C)C1	-	.	-	36.6	-	162.6	172.0
O=C(Nc1cccc(Cl)c1)N1CCN(C/C=C/c2ccccc2)CC1	-	-	-	9.6	-	-	-
COC(=O)c1ccc(NC(=O)CSc2nc3[nH]ncc3c(=O)[nH]2)cc1	-	-	-	-	-	.	.
O=C(Nc1ccc(N2CCOCC2)cc1)c1ccc2nc(-c3ccco3)c(-c3ccco3)nc2c1	-	-	-	10	-	-	-
CC(=C/c1ccco1)/C=N/NC(=O)CSc1nnc(SCc2ccc(C)cc2)s1	-	-	-	20	-	-	-
COc1ccc(-c2cc(NC=O)c3ncc(-c4ccc(C(C)=O)cc4)n3c2)cn1	-	.	-	17.3	-	15.7	-
NC(c1csc(Nc2ccc(C(=O)c3ccccc3)cc2)n1)C1CCCCC1 (stereo unspecified)	-	.	-	11	-	23	25
C/C(=N/NC(=O)C1COc2ccccc2O1)c1ccc(Br)s1 (stereo unspecified)	-	-	-	13	-	-	-
Cc1ccc(NC(=O)c2nc[nH]c2C(=O)Nc2ccccc2F)cc1	-	.	-	16	-	-	-
COc1ccc(OCCCC(=O)Nc2nc(C)c(C(C)=O)s2)cc1	-	-	-	-	-	.	.
COc1ccc(NC(=O)c2csc(Cc3ccc(Cl)cc3)n2)cc1	-	-	-	-	-	.	.
NC(=O)C1CCN(c2nc(-c3ccc(OCc4ccccc4)cc3)cs2)CC1	-	.	.	.	.	.	.
Cc1ccc(C(=O)Nc2ncc(Cc3ccc(SC(F)F)cc3)s2)cc1	-	-	-	18	-	9.0	-
SMILES	NR1D1 modulator	NTR1 ag	PG9 binder	MC4R ag barr	MC4R antagonist	MC4R barr ag	MOR DOR agonist
Cc1ccc(N2C(=O)C3CC(c4ccccc4)=C4C5C=CC(C6C(=O)N(c7ccc(C)cc7C)C(=O)C56)C4C3C2=O)c(C)c1 (stereo unspecified)	.	-	.	-	-	.	.
COC(=O)C1CN(Cc2cn(Cc3ccc(C)cc3)nn2)CCS(=O)(=O)N1Cc1ccc(C)cc1 (stereo unspecified)	-	.	.	.	.	.	.
O=C(Nc1nc2ncccn2c1-c1ccc(F)cc1)c1ccc(F)cc1	-	.	.	.	.	.	.
CCOC(=O)C1CCN(C(=O)C(Cc2ccc3c(c2)OCO3)NC(C)=O)CC1 (stereo unspecified)	-	.	.	.	.	.	.
Oc1cc(OCc2ccccc2)ccc1-c1[nH]ncc1-c1ccccc1	-	-	-	12.5	-	-	-
COC(=O)[C@]12C[C@H](CC(=O)NCC3CCCCC3)C(=O)N(Cc3ccc4c(c3)OCO4)C1=C[C@H](C(C)C)O[C@@H]2C1CC1	-	.	.	.	.	.	.
CCCCOc1ccc(C(C)NC(=O)CCS(=O)(=O)Cc2ccccc2Cl)cc1 (stereo unspecified)	-	-	-	11	-	-	-
Cc1[nH]nc2c1C(c1cccs1)C(C#N)=C(N)O2 (stereo unspecified)	-	-	-	-	-	.	.
C/C(=C/c1nc(N)n(Cc2ccccc2)c1Cc1ccccc1)Cn1[nH]c(=O)n(-c2ccccc2)c1=O	-	.	.	.	.	.	.
CCOCc1c(C(=O)OCC(=O)NCc2ccc(F)cc2)oc2ccccc12	-	-	-	13.9	-	-	-
C=CCc1cccc(/C=N/NC(=O)CCCNc2ccc(C)cc2)c1O	-	.	-	15.7	-	-	-
CCCC(=O)Oc1ccccc1C1SCc2cc(C)c(C)cc2CS1	-	-	-	15.8	-	-	-
Cc1cccc(NC(=O)CSc2nnc(-c3ccc(S(=O)(=O)N4CCCC4)cc3)o2)c1	-	-	.	-	-	.	.
Cc1ccc(CSc2nnc(SCC(=O)N/N=C/c3c[nH]c4ccccc34)s2)cc1	-	.	-	12	-	13	18
Cc1ccc2nc(NC(=O)c3cc(-c4ccco4)nc4ccccc34)sc2c1	-	-	-	23	-	13	-
CCCc1cc(=O)[nH]c(SCC(=O)c2[nH]c(C)c(C(=O)OCC)c2C)n1	-	-	-	-	-	.	.
NC(Cc1ccc(Cl)cc1)c1csc(Nc2ccc(C(=O)c3ccccc3)cc2)n1 (stereo unspecified)	-	.	-	12	-	18	19
COc1ccc(-c2cn[nH]c2-c2ccc(OCc3ccccc3)cc2O)cc1OC	-	-	-	-	-	.	.
O=C(CSc1nnnn1-c1ccc(F)cc1)Nc1nc2ccccc2s1	-	-	-	31.1	-	-	-
O=C(CSc1nnc(-c2ccccc2F)n1C1CCCCC1)N1CCCC1	-	-	-	-	-	.	.
CC(C)c1ccc2oc(=O)cc(CN3CCCCC3)c2c1	-	-	-	-	-	.	.
NC1=NC(=O)/C(=C/c2cn(Cc3ccccc3)c3ccccc23)S1	-	-	-	11	-	-	-
Cc1nc2ccc(-c3nc4ccccc4o3)cc2[nH]1	-	-	-	-	-	.	.
O=C(CCCn1c(SCC(=O)c2ccc(F)cc2)nc2ccccc2c1=O)NCc1ccccc1	-	-	-	24.3	-	-	-
O=C(CCc1ccccc1)N[C@H]1[C@@H](OC(=O)c2cccnc2)CCC[C@@]12C(=O)N(Cc1ccccc1)c1ccccc12	-	.	.	.	.	.	.
